The text below walks through data of ChEMBL document CHEMBL5107962, “Covalent sortase A inhibitor ML346 prevents Staphylococcus aureus infection of Galleria mellonella” (RSC Med Chem, 2022).

Assay [1] has as its target T1, Procathepsin L (Homo sapiens, UniProt P07711). Particulars: dose 6.25 nM, time 15.0 min.
Target sequence in this assay (P07711 114-333 limits assumed): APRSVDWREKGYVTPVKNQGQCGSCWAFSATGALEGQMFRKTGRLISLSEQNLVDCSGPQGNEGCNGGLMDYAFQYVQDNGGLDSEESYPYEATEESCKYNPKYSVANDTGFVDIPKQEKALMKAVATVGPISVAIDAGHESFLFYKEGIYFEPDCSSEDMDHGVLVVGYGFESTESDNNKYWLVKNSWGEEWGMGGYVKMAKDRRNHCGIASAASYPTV
The target in assay [2] is T2, Cathepsin B (Homo sapiens, UniProt P07858). Particulars: dose 6.25 nM, time 15.0 min.
Assay [3] deals with T1, Procathepsin L. The experiment in a line: Inhibition of cathepsin L (unknown origin) using Cbz-Phe-Arg-AMC as substrate preincubated for 5 mins followed by substrate addition and measured after 10 mins by fluorometric assay. In a few lines:
(§1)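 Cathepsin B solution (0.2 ng/µL) or cathepsin L solution (0.02 ng/µL) preincubated with compound at 40 °C for 5 min. Equal volume of pre-warmed Cbz-Phe-Arg-AMC solution added (40 µM for B, 80 µM for L). AMC fluorescence (ex 380/em 460 nm) read continuously for 10 min. Triplicates, two independent experiments, mean ± SEM.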
Target sequence in this assay (P07711 whole entry): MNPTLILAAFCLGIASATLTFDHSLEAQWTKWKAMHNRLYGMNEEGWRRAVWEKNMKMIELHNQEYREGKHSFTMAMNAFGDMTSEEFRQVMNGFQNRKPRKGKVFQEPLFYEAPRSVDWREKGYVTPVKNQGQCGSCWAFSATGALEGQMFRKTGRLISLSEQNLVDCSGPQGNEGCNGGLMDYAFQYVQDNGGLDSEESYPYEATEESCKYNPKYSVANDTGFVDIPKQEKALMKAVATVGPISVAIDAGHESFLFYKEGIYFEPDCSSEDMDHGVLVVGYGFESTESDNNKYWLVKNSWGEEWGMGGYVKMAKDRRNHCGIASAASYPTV

For assay [4], the target named is T2, Cathepsin B. The experiment in a line: Inhibition of cathepsin B (unknown origin) using Cbz-Phe-Arg-AMC as substrate preincubated for 5 mins followed by substrate addition and measured after 10 mins by fluorometric assay. In a few lines:
as §1

Active and inactive are the calls of the source. The rule behind the calls is not given here.

In general, IC50 refers to the point on the concentration scale where inhibition reaches its midpoint. Consider `CC(C)C[C@H](NC(=O)[C@H]1O[C@@H]1C(=O)O)C(=O)NCCCCN=C(N)N` [E-64], for which the inhibition result on Procathepsin L [1] and on Cathepsin B [2] was “Active” throughout. In addition, the IC50 against Procathepsin L [3] came to 2.3 nM; at Cathepsin B [4] it was 4.6 nM.
